# Source: PubChem BioAssay
# T cruzi repl: T. cruzi replication inhibition; inhibition, % (test concentration not listed); 1.4% of 300,000 active; T. cruzi beta-gal in NIH3T3, luminescence, 90 h;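 active means mean inhibition across valid replicates above about 55%, limit read from the data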;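 further: signal also drops with host cell toxicity which is not excluded here; 0% = plate median of DMSO wells and 100% = zero luminescence signal; higher percent means less beta-gal luminescence so fewer parasites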
#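 Incubation – ≥90 h infection period, 3 h prior cell attachment · System – NIH/3T3 fibroblasts plus reporter T. cruzi · Doses – compound pinned at 50 nL/well, DMSO · Read-out basis – percent inhibition of parasite-derived β-gal signal · Signal – luminescent β-galactosidase signal after 60 min lysis · Also added – 5000 T. cruzi trypomastigotes/well · Medium – Low-serum DMEM with 2% FBS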
# Lmaj promast: Leishmania major promastigote growth inhibition. Leishmania major promastigotes, resazurin fluorescence viability. inhibition, % at 10 µM. 9% of 200,000 active. AID 1063; in the data active means inhibition above about 50%;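 further: promastigotes grown with compound for 44 hours at 28 °C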
# UPR XBP1 act: adaptive UPR (XBP1) activation; activation, % at 20 µM; CHO-XBP1 luciferase reporter, IRE1-XBP1 UPR activation, luminescence; percent of tunicamycin response, DMSO as zero; 0.33% of 330,000 active;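 active means versus positive control, 20 µM dose yields 30% or more activation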;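 further: 100% = tunicamycin at 10 µg/mL and 0% = DMSO only wells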
#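 Assay system: IRE1-XBP1 luciferase reporter CHO line. Input: 1000 cells/well. Buffer or medium: F12 with 10% serum. Doses: 20 µM, 1% DMSO. Times: overnight seeding at 37 °C, 6 h compound treatment at 37 °C. Technique: Steady-Glo luciferase glow luminescence, 10 min after reagent addition.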
# CHOP inhibitor: inhibitors of CHOP induction in ER stress response; CHO-K1 CHOP-promoter luciferase, tunicamycin-induced, 15-18 h; inhibition, % at 10 µM; 3.8% of 220,000 active;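 active means compounds that reduced the stress-induced luciferase reporter signal by more than about 70% of percent inhibition, limit read from the data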;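 further: 0% = tunicamycin plus vehicle and 100% = wells without tunicamycin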
# Dynein cargo inh: dynein cargo transport inhibition; 3617.4 mouse cells, GR-EGFP nuclear translocation imaging; test concentration mostly 20 µM; stimulated with dexamethasone, 1 µM; active compounds read low; z-score, hits read low; 0.47% of 220,000 active;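 active means plate z-score of nuclear minus cytoplasmic receptor signal below a set negative limit, without overly bright fluorescence or cell loss, cut at about -3.5 in these data, passing the limit was not always enough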;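 further: z-score of nuclear minus cytoplasmic ring GR-EGFP intensity difference per well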
#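 Buffer or medium: tet-free, stripped-serum medium; Also added: dexamethasone, 1.0 µM final; Technique: high-content fluorescence imaging after fixation; Times: 48 h induction, 1 h compound, 30 min dex at 37 °C; Read-out: per-cell GR-EGFP intensity, nucleus versus surrounding cytoplasmic ring, well-averaged.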
# UPR CHOP act: apoptotic UPR (CHOP) activation | CHO-CHOP luciferase reporter, luminescence; percent of tunicamycin response over DMSO baseline | activation, % at 10 µM | 0.34% of 330,000 active;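 active means at 10 µM dose, activation of 40% or more, normalized to positive control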;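 further: 100% = tunicamycin at 10 µg/mL and 0% = DMSO alone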
#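 Material: CHO-CHOP cells, stable luciferase reporter of PERK-eIF2a-CHOP signalling; quantity: 500 reporter cells seeded per well; buffer or medium: F12 medium containing 10% fetal bovine serum; compound: one dose, 10 µM in 0.5% DMSO; incubation: 6 h compound treatment, 37 °C; measured by: Steady-Glo luciferase luminescence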
# The depositor's hits bear a star; ? = inconclusive; / = no result given. The sample as a whole holds a higher share of hits than the screen did.
SMILES,T cruzi repl,Lmaj promast,UPR XBP1 act,CHOP inhibitor,Dynein cargo inh,UPR CHOP act
COc1ccc(CN2CCN(c3cccc(C)c3C)CC2)cc1OC,-22,81*,-2,69,-0.11,-2
CC(=O)NC(c1ccc2ccccc2c1)c1ccc2cccnc2c1O (configuration not stated),61*,/,-2,/,/,-1
COc1ccc(-n2nc(C(=O)NCC(=O)NCc3cccc(F)c3)c3ccccc3c2=O)cc1Cl,1,/,3,/,/,0
Cc1ccc(CNC(=O)c2nn(C)c(C)c2[N+](=O)[O-])cc1,-8,0,2,38,0.11,-1
CCN(CC)CC(=O)Nc1c(C)cccc1C,/,17,0,9,0.47,-1
CCc1ccc(CN(C)Cc2nc(-c3cccc(Cl)c3)no2)nc1,-10,-4,-2,-12,0.17,-1
COc1ccc(-c2nc(CS(=O)(=O)CC(=O)Nc3ccc(Cl)cc3)c(C)o2)cc1,35,-2,-1,97*,0.12,3
Cc1cc(/C=C2/SC(=S)N(c3ccc([N+](=O)[O-])cc3)C2=O)c(C)n1-c1cccnc1,59*,91*,-2,71*,2.1,8
Cc1ccnc(NS(=O)(=O)c2ccc(NC(=O)CCc3ccccc3)cc2)n1,2,/,0,/,/,-2
CC(/C=C/c1ccc(N(C)C)cc1)=N\N=C1\NC(=O)CC(C(=O)Nc2ccccc2)S1 (configuration not stated),9,9,0,-4,-0.16,3
O=c1oc(-c2ccccc2)cc(Cl)c1Cl,50,/,2,/,/,58*
CC1(C)CC(N2CCCC2)=CC(=[N+]2CCCCC2)C1,?,100*,-1,17,-1,-2
Cc1ccc(-c2onc3ccc(C4(C)OCCO4)cc23)cc1,-10,2,3,86*,-1.5,2
C=CCOc1c(Br)cc(CNc2ccc(NC(=O)C(C)C)cc2)cc1OCC,1,97*,-3,26,-0.63,-2
Cc1sc2nc(C3CC3)nc(N3CCN(C(=O)c4ccc(Cl)cc4)CC3)c2c1C,37,/,3,/,/,3
COc1ccc(CCNc2nc(N3CCCCC3)nc(N3CCCCC3)n2)cc1OC,42,95*,-4,54,0.19,0
Cc1cc(=O)n2nc(N3CCCC(C(=O)NCCCN4CC(C)CC(C)C4)C3)sc2n1 (configuration not stated),5,/,-8,/,/,1
CCCCCn1c(SCc2cccc(C)c2)nc2c1c(=O)[nH]c(=O)n2C,48,/,0,92*,-0.47,1
CCCCCNc1nc(NCCCO)c(C#N)c2c1CN(C)CC2,16,43,1,14,-0.18,2
O=S(Cc1ccccc1)CC(O)(c1ccc(Cl)cc1)c1ccc(Cl)cc1 (configuration not stated),22,15,0,85*,0.36,0
O=C(CC12CC3CC(CC(C3)C1)C2)NC(=S)Nc1ccc(CN2CCOCC2)cc1,82*,24,1,37,-0.33,0
COc1ccc(-n2ncc(C(C)NS(=O)(=O)c3ccc(C)s3)c2C)cc1 (configuration not stated),-8,/,-4,/,/,3
Cc1c(C(=O)NCc2ccccc2)c(-c2ccccc2)nn1-c1ccccc1,21,86*,-4,32,-0.11,-2
CC(C)OCCCNC(=O)C1CCN(S(=O)(=O)N2CCCC2)CC1,-4,-4,2,2,0.58,2
COc1ccc(C(=O)OC(C)C(=O)NCC2CCCCC2)cc1S(=O)(=O)N1CCOCC1 (configuration not stated),/,/,-1,/,/,3
SMILES,T cruzi repl,Lmaj promast,UPR XBP1 act,CHOP inhibitor,Dynein cargo inh,UPR CHOP act
Cc1oc2c(CN3CCOCC3)c(O)ccc2c(=O)c1-c1ccc(Cl)cc1,-4,/,-1,-2,0.6,0
CC[C@H](C)[C@H]1O[C@]2(CC[C@@H]1C)C[C@@H]1C[C@@H](CC=C(C)[C@@H](O[C@H]3C[C@H](OC)[C@@H](O[C@H]4C[C@H](OC)[C@@H](O)[C@H](C)O4)[C@H](C)O3)[C@@H](C)C=CC=C3CO[C@@H]4[C@H](O)C(C)=C[C@@H](C(=O)O1)[C@]34O)O2,/,/,64*,/,/,39
CC(CCc1ccc(O)cc1)NC1C2CC3CC(C2)CC1C3 (configuration not stated),6,71*,-2,18,-0.46,0
CCc1nc(C)cn1S(=O)(=O)c1ccc(Cl)c(Cl)c1Cl,27,97*,0,45,0.64,-2
COc1ccc(C(c2c(C)[nH]n(-c3ccccc3)c2=O)c2c(C)[nH]n(-c3ccccc3)c2=O)cc1OC,3,88*,1,12,1.1,-1
COc1ccc2[nH]c(=O)c(CNc3cccc(C)c3)cc2c1,22,8,0,73*,1.5,5
Cc1ccc(S(=O)(=O)N2CCCCC2)cc1NC(=O)c1cc2ccccc2o1,/,/,-3,/,/,0
CCC(=O)Nc1ccc(NC(=S)NC(=O)/C=C/c2ccccc2)cc1,-11,81*,-3,92*,1.4,1
CC(=O)c1ccc(NC(=O)CSc2n[nH]c(-c3cccnc3)n2)cc1,-3,/,1,/,/,3
CCOc1ccc(NC(=O)CN(C)C(=O)C2CC(=O)N(CCc3ccccc3)C2)cc1OCC (configuration not stated),1,/,-2,/,/,1
CN(C)C1(CNC(=O)C2CCC(=O)N(CCc3ccc(Cl)cc3)C2)CCCCC1 (configuration not stated),9,/,3,/,/,0
CN(CCOc1ccccc1)CC(O)COc1ccccc1 (configuration not stated),29,/,-1,/,/,0
COc1ccc(-n2c(NCCN(C)C)nc3sc4c(c3c2=O)CCCCC4)cc1,/,58*,2,-8,-0.025,2
CN(C(=O)c1ccc2c(c1)OCCO2)c1c(N)n(Cc2ccccc2)c(=O)[nH]c1=O,-12,/,-1,/,/,2
COc1ccc(C(=O)NCC(=O)N2CCN(C(=O)c3ccco3)CC2)cc1,-10,/,-4,/,/,-2
CCCCCC/C(=N/O)c1ccccn1,33,91*,3,54,-0.42,1
Cc1csc(NC(=O)CSc2nnc(NC(=O)NC(C)(C)C)s2)n1,-7,/,-3,/,/,0
CC(C)=NNc1nc(-c2ccc([N+](=O)[O-])cc2)cs1,23,27,-1,-4,-0.012,6
CC(OCC(O)CN(C)CCOc1ccccc1)c1ccc(Cl)cc1 (configuration not stated),35,99*,2,35,2.6,2
COc1ccc(-c2csc(N(CCCN3CCOCC3)C(=O)CCl)n2)cc1,5,/,-2,/,/,0
CC(C)[C@@]1(c2ccc(Cl)cc2)ON(c2ccccc2C(F)(F)F)C1=O,/,/,0,/,/,2
COC(=O)c1ccc2nc(-c3cccc(N)c3)cn2c1,-3,7,-7,80*,0.099,-8
CC(C)Cc1ccc(CN2CCCC(NC(=O)CCn3cnnn3)C2)cc1 (configuration not stated),56*,/,-3,/,/,1
O=C(/C=C/c1ccco1)c1ccc(NC(=O)C23CC4CC(CC(C4)C2)C3)cc1,12,59*,-1,5,-1.2,3
CC1=NCCN1CCNC(=O)Nc1ccc(C(C)(C)C)cc1,-6,/,-3,6,0.46,1
N/C(=N\OC(=O)/C=C/c1ccccc1Cl)c1ccccn1,-9,2,-5,28,-0.84,-4
